For test [1], the target named is T1, Relaxin-3 receptor 1 (Homo sapiens, UniProt Q9NSD7).
T1 sequence (Q9NSD7 whole entry): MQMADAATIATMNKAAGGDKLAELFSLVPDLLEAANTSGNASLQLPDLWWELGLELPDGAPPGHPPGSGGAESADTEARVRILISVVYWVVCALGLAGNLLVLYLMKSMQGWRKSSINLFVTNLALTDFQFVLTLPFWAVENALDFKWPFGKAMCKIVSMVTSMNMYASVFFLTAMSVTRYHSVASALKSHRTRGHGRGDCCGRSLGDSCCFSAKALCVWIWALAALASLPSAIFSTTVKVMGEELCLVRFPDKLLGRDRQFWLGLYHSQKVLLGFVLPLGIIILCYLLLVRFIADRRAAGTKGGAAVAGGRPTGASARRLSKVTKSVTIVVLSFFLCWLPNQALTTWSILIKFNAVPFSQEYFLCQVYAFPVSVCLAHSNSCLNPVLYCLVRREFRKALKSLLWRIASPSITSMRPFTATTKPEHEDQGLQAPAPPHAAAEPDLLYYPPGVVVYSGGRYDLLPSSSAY
Kind of test: Agonist activity at RXFP3 (unknown origin) stably expressed in CHO-K1 cells co-transfected with pCRE assessed as inhibition of forskolin-induced cAMP accumulation measured after 6 hrs by beta-galactosidase reporter gene assay. In kind it is functional, cell-based. In short, it runs like this: (§1)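 Cells were CHO lines expressing RXFP3 or RXFP4, which couple to Gi/o. Agonist action was read as inhibition of forskolin-stimulated cAMP in a reporter gene assay after 6 h stimulation. pEC50 values were pooled from 3–4 independent experiments.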

The target of test [2] is T1, Relaxin-3 receptor 1. The test is described as follows: Displacement of Eu-labeled H3B1-22R from RXFP3 (unknown origin) stably expressed in CHO-K1 cells by competition binding assay. It counts as cell-based. The method in brief: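 Competition binding used europium-labeled H3 B1-22R as the labeled ligand on CHO-RXFP3 cells, with peptides as competitors. pKi values were pooled from 3–4 independent experiments.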

Another test deals with Relaxin-3 receptor 2 (Homo sapiens, UniProt Q8TDU9). Kind of test: Agonist activity at RXFP4 (unknown origin) stably expressed in CHO cells co-transfected with pCRE assessed as inhibition of forskolin-induced cAMP accumulation measured after 6 hrs by beta-galactosidase reporter gene assay. In kind it is functional, cell-based. The method in brief:
as §1

In general, EC50 refers to the concentration at which the effect is half-maximal. Usually Ki stands for a dissociation constant, usually derived from enzyme kinetics or from competition with a known ligand.

Relaxin-3 receptor 2, sequence (Q8TDU9 whole entry): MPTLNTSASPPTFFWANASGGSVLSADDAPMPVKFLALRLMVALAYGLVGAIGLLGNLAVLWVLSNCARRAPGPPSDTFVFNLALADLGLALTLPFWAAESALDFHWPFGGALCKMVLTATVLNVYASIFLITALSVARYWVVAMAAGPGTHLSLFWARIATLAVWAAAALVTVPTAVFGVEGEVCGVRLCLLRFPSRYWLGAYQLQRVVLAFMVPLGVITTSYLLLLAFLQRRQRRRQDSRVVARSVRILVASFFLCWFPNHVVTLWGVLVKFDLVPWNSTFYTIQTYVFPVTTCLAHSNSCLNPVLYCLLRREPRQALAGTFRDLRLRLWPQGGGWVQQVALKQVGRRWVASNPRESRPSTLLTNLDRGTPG

On to `CC[C@H](C)[C@@H]1NC(=O)[C@H](CCC(=O)O)NC(=O)[C@H](CO)NC(=O)[C@H](CCCCN)NC(=O)[C@H](CO)NC(=O)[C@H](C)NC(=O)CNC(=O)[C@H](Cc2c[nH]c3ccccc23)NC(=O)[C@H](CCCCN)NC(=O)[C@@H](N)CSSC[C@@H](C(=O)NCC(=O)NCC(=O)N[C@@H](CO)C(=O)N[C@@H](CCCNC(=N)N)C(=O)N[C@@H](Cc2c[nH]c3ccccc23)C(=O)O)NC(=O)[C@H]([C@@H](C)O)NC(=O)[C@H](Cc2ccccc2)NC(=O)[C@H]([C@@H](C)CC)NC(=O)[C@H](C(C)C)NC(=O)[C@H](CCCNC(=N)N)NC(=O)[C@H]([C@@H](C)CC)NC(=O)[C@H](Cc2ccccc2)NC(=O)[C@H](CCC(=O)O)NC(=O)[C@H](CCCNC(=N)N)NC(=O)CNC(=O)[C@@H](NC(=O)[C@H](CC(C)C)NC(=O)[C@H](CCCNC(=N)N)NC(=O)[C@@H](NC(=O)CNC(=O)[C@H](Cc2ccc(O)cc2)NC(=O)[C@@H]2CCCN2C(=O)[C@H](C)NC(=O)[C@H](C)NC(=O)[C@H](CCCNC(=N)N)N[C@@H](Cc2c[nH]c3ccccc23)C(N)=O)C(C)C)CSSC[C@@H](C(=O)O)NC(=O)[C@H](CC(C)C)NC(=O)[C@H](CO)NC(=O)[C@H](CO)NC1=O`, for which the EC50 on Relaxin-3 receptor 1 [1] is 15.8 nM; at Relaxin-3 receptor 2, 14.5 nM. The same compound had a Ki at Relaxin-3 receptor 1 [2] of 191 nM.
As for `CC[C@H](C)[C@@H]1NC(=O)[C@H](CCC(=O)O)NC(=O)[C@H](CO)NC(=O)[C@H](CCCCN)NC(=O)[C@H](CO)NC(=O)[C@H](C)NC(=O)CNC(=O)[C@H](Cc2c[nH]c3ccccc23)NC(=O)[C@H](CCCCN)NC(=O)[C@@H](N)CSSC[C@@H](C(=O)NCC(=O)NCC(=O)N[C@@H](CO)C(=O)N[C@@H](CCCNC(=N)N)C(=O)N[C@@H](Cc2c[nH]c3ccccc23)C(=O)O)NC(=O)[C@H]([C@@H](C)O)NC(=O)[C@H](Cc2ccccc2)NC(=O)[C@H]([C@@H](C)CC)NC(=O)[C@H](C(C)C)NC(=O)[C@H](CCCNC(=N)N)NC(=O)[C@H]([C@@H](C)CC)NC(=O)[C@H](Cc2ccccc2)NC(=O)[C@H](CCC(=O)O)NC(=O)[C@H](CCCNC(=N)N)NC(=O)CNC(=O)[C@@H](NC(=O)[C@H](CC(C)C)NC(=O)[C@H](CCCNC(=N)N)NC(=O)[C@@H](NC(=O)CNC(=O)[C@H](Cc2ccc(O)cc2)NC(=O)[C@@H]2CCCN2C(=O)[C@H](C)NC(=O)[C@H](C)NC(=O)[C@H](CCCNC(=N)N)N[C@@H](Cc2c[nH]c3ccccc23)C(=O)O)C(C)C)CSSC[C@@H](C(=O)O)NC(=O)[C@H](CC(C)C)NC(=O)[C@H](CO)NC(=O)[C@H](CO)NC1=O`, the values for the EC50 at Relaxin-3 receptor 1 [1] and at Relaxin-3 receptor 2 were 6.17 nM and 6.92 nM, respectively. This compound gave a Ki at Relaxin-3 receptor 1 [2] of 45.7 nM.
On to `CC[C@H](C)[C@@H]1NC(=O)[C@H](CCC(=O)O)NC(=O)[C@H](CO)NC(=O)[C@H](CCCCN)NC(=O)[C@H](CO)NC(=O)[C@H](C)NC(=O)CNC(=O)[C@H](Cc2c[nH]c3ccccc23)NC(=O)[C@H](CCCCN)NC(=O)[C@@H](N)CSSC[C@@H](C(=O)NCC(=O)NCC(=O)N[C@@H](CO)C(=O)N[C@@H](CCCNC(=N)N)C(=O)N[C@@H](Cc2c[nH]c3ccccc23)C(=O)O)NC(=O)[C@H]([C@@H](C)O)NC(=O)[C@H](Cc2ccccc2)NC(=O)[C@H]([C@@H](C)CC)NC(=O)[C@H](C(C)C)NC(=O)[C@H](CCCNC(=N)N)NC(=O)[C@H]([C@@H](C)CC)NC(=O)[C@H](Cc2ccccc2)NC(=O)[C@H](CCC(=O)O)NC(=O)[C@H](CCCNC(=N)N)NC(=O)CNC(=O)[C@@H](NC(=O)[C@H](CC(C)C)NC(=O)[C@H](CCCNC(=N)N)NC(=O)[C@@H](NC(=O)CNC(=O)[C@H](Cc2ccc(O)cc2)NC(=O)[C@@H]2CCCN2C(=O)[C@H](C)NC(=O)[C@H](C)NC(=O)[C@H](CCCNC(=N)N)N[C@H](COC(N)=O)Cc2c[nH]c3ccccc23)C(C)C)CSSC[C@@H](C(=O)O)NC(=O)[C@H](CC(C)C)NC(=O)[C@H](CO)NC(=O)[C@H](CO)NC1=O`, for which the results for the EC50 at Relaxin-3 receptor 1 [1] and at Relaxin-3 receptor 2 were 6.17 nM and 19.5 nM, respectively. Also, the Ki on Relaxin-3 receptor 1 [2] is 110 nM.
The corresponding values for `CC[C@H](C)[C@@H]1NC(=O)[C@H](CCC(=O)O)NC(=O)[C@H](CO)NC(=O)[C@H](CCCCN)NC(=O)[C@H](CO)NC(=O)[C@H](C)NC(=O)CNC(=O)[C@H](Cc2c[nH]c3ccccc23)NC(=O)[C@H](CCCCN)NC(=O)[C@@H](N)CSSC[C@@H](C(=O)NCC(=O)NCC(=O)N[C@@H](CO)C(=O)N[C@@H](CCCNC(=N)N)C(=O)N[C@@H](Cc2c[nH]c3ccccc23)C(=O)O)NC(=O)[C@H]([C@@H](C)O)NC(=O)[C@H](Cc2ccccc2)NC(=O)[C@H]([C@@H](C)CC)NC(=O)[C@H](C(C)C)NC(=O)[C@H](CCCNC(=N)N)NC(=O)[C@H]([C@@H](C)CC)NC(=O)[C@H](Cc2ccccc2)NC(=O)[C@H](CCC(=O)O)NC(=O)[C@H](CCCNC(=N)N)NC(=O)CNC(=O)[C@@H](NC(=O)[C@H](CC(C)C)NC(=O)[C@H](CCCNC(=N)N)NC(=O)[C@@H](NC(=O)CNC(=O)[C@H](Cc2ccc(O)cc2)NC(=O)[C@@H]2CCCN2C(=O)[C@H](C)NC(=O)[C@H](C)NC(=O)[C@H](CCCNC(=N)N)N[C@H](CO)Cc2c[nH]c3ccccc23)C(C)C)CSSC[C@@H](C(=O)O)NC(=O)[C@H](CC(C)C)NC(=O)[C@H](CO)NC(=O)[C@H](CO)NC1=O` are 13.2 nM, 282 nM and 331 nM.
With `CC[C@H](C)[C@@H]1NC(=O)[C@H](CCC(=O)O)NC(=O)[C@H](CO)NC(=O)[C@H](CCCCN)NC(=O)[C@H](CO)NC(=O)[C@H](C)NC(=O)CNC(=O)[C@H](Cc2c[nH]c3ccccc23)NC(=O)[C@H](CCCCN)NC(=O)[C@@H](N)CSSC[C@@H](C(=O)NCC(=O)NCC(=O)N[C@@H](CO)C(=O)N[C@@H](CCCNC(=N)N)C(=O)N[C@@H](Cc2c[nH]c3ccccc23)C(=O)O)NC(=O)[C@H]([C@@H](C)O)NC(=O)[C@H](Cc2ccccc2)NC(=O)[C@H]([C@@H](C)CC)NC(=O)[C@H](C(C)C)NC(=O)[C@H](CCCNC(=N)N)NC(=O)[C@H]([C@@H](C)CC)NC(=O)[C@H](Cc2ccccc2)NC(=O)[C@H](CCC(=O)O)NC(=O)[C@H](CCCNC(=N)N)NC(=O)CNC(=O)[C@@H](NC(=O)[C@H](CC(C)C)NC(=O)[C@H](CCCNC(=N)N)NC(=O)[C@@H](NC(=O)CNC(=O)[C@H](Cc2ccc(O)cc2)NC(=O)[C@@H]2CCCN2C(=O)[C@H](C)NC(=O)[C@H](C)NC(=O)[C@H](CCCNC(=N)N)N[C@@H](Cc2c[nH]c3ccccc23)C(=O)OC[C@H](NC(C)=O)C(N)=O)C(C)C)CSSC[C@@H](C(=O)O)NC(=O)[C@H](CC(C)C)NC(=O)[C@H](CO)NC(=O)[C@H](CO)NC1=O`, the EC50 was 4.37 nM on Relaxin-3 receptor 1 [1] and 7.08 nM at Relaxin-3 receptor 2. In addition, the Ki at Relaxin-3 receptor 1 [2] is 186 nM.

(Values after ChEMBL document CHEMBL4725486, “Effects of C-Terminal B-Chain Modifications in a Relaxin 3 Agonist Analogue” (ACS Med Chem Lett, 2020).)
